ChEMBL document CHEMBL4477177, “Antituberculosis Activity of a Naturally Occurring Flavonoid, Isorhamnetin” (J Nat Prod, 2016)
In brackets after ≈: the same amount, converted by molar mass. Activity calls are given as the source filed them. No cut-off for these calls is given here.

Assays:
[1] = system: Mycobacterium tuberculosis; assay: Antitubercular activity against Mycobacterium tuberculosis H37Rv P887 incubated for 1 to 9 days by inverted microscopic analysis; format: functional
Outline: (§1)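 Bacteria immobilised in 0.5% agarose within microfluidic channels of a 96-well chip. Compound (0–632 μM; rifampicin 0–19.4 μM) supplied in Middlebrook 7H9 with 10% OADC and allowed to diffuse in. Incubated at 37 °C; channel boundary imaged by inverted microscopy (40×) at 1, 3, 5, 7 and 9 days. MIC90 taken as lowest concentration giving 90% growth inhibition. Triplicate.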

[2] = system: Mycobacterium tuberculosis; assay: Antitubercular activity against MDR Mycobacterium tuberculosis X23 incubated for 1 to 9 days by inverted microscopic analysis; format: functional
[3] = system: Mycobacterium tuberculosis; assay: Antitubercular activity against XDR Mycobacterium tuberculosis X24 incubated for 1 to 9 days by inverted microscopic analysis; format: functional; outline: as §1
[4] = system: Mycobacterium tuberculosis; assay: Antitubercular activity against XDR Mycobacterium tuberculosis X59 incubated for 1 to 9 days by inverted microscopic analysis; format: functional; outline: as §1
[5] = Cytotoxicity against human HaCaT cells assessed as cell survival rate at 16 uM after 24 hrs by MTT assay; format: cell-based; settings: read-out: Survival
Outline: (§2)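 Cells treated for 24 h with test agent (0–400 μM) or rifampicin (0–16 μM), then MTT assay. Survival taken as A570 of treated cells over A570 of untreated cells, as a percentage. Average of triplicates from three independent experiments.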

[6] = Cytotoxicity against mouse NIH/3T3 cells assessed as cell survival rate at 16 uM after 24 hrs by MTT assay; format: cell-based, NIH3T3; settings: read-out: Survival; outline: as §2
[7] = Cytotoxicity against human MRC5 cells assessed as cell survival rate at 16 uM after 24 hrs by MTT assay; format: cell-based; settings: read-out: Survival; outline: as §2
[8] = system: Mycobacterium tuberculosis; assay: Antitubercular activity against Mycobacterium tuberculosis H37Rv ATCC 27294 incubated for 7 days by resazurin assay; format: functional; settings: H37Rv ATCC 27294, 168 h

SMILES	MIC90 [1]	MIC90 [2]	MIC90 [3]	MIC90 [4]	viability at 24 h, 16 µM [5]	viability at 24 h, 16 µM [6]	viability at 24 h, 16 µM [7]	MIC [8]
CO[C@H]1/C=C/O[C@@]2(C)Oc3c(C)c(O)c4c(O)c(c(/C=N/N5CCN(C)CC5)c(O)c4c3C2=O)NC(=O)/C(C)=C\C=C\[C@H](C)[C@H](O)[C@@H](C)[C@@H](O)[C@@H](C)[C@H](OC(C)=O)[C@@H]1C [RIFAMPIN]	0.61 µM (≈ 0.502 µg/mL)	inactive	inactive	inactive	55%	62%	53%	–
O=c1cc(-c2ccc(O)c(O)c2)oc2cc(O)cc(O)c12 [LUTEOLIN]	–	–	–	–	–	–	–	827 µM (≈ 237 µg/mL)
